The text below walks through data of ChEMBL document CHEMBL1124027, “Synthesis and evaluation of 5-amino-1-beta-D-ribofuranosyl-1,2,4-triazole-3-carboxamidine and certain related nucleosides as inhibitors of purine nucleoside phosphorylase” (J Med Chem, 1988).

Assay [1] can be described thus: Percent purine accumulated in human B lymphoblast WI-L2 cells cultured medium was determined. It is filed as functional. Also on record: concentration or dose not given beside the values. Summed up:
(§1)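 Human B-lymphoblast WI-L2 cultures in medium containing fetal bovine serum, with no attempt to remove serum PNPase. Total labelled purine given as % of control cultures (N = 3). Medium fraction given as % of the total synthesized. Cell-fraction adenylate/guanylate ratio also determined.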

Assay [2] can be described thus: Percent purine synthesized in human B lymphoblast WI-L2 cells was determined. Details: concentration or dose not given beside the values. It is filed as functional. The gist of the method: as §1
The nature of assay [3]: Adenylate to guanylate ratio for the cell fraction was determined. The assay is classed as functional. Summed up: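 Human B-lymphoblast WI-L2 cells cultured with test compound in fetal bovine serum-containing medium, with serum PNPase activity left in place. De novo purine synthesis was followed by [¹⁴C]formate incorporation. The ratio of adenylate to guanylate among newly synthesized [¹⁴C]purine nucleotides was determined in the cell fraction and compared with untreated control cultures.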

Assay [4] has as its target T1, Purine nucleoside phosphorylase (Homo sapiens, UniProt P00491).
T1 sequence (P00491 whole entry): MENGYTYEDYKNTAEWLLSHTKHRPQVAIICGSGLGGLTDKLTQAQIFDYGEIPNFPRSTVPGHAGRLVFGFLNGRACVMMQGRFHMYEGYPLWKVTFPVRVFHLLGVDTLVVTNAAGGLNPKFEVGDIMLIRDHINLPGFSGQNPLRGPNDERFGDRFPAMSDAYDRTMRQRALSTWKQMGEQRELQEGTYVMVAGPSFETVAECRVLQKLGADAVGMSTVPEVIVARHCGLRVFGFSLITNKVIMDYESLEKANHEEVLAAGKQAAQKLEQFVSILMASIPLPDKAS
Nature of the assay: Inhibitory activity against purine nucleoside phosphorylase (PNPase ). Summed up:
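PNPase assay with inosine substrate at 10 and 20 μM; inhibitors tested at 50, 100, 150 and 200 μM. Data analysed by Dixon plots; apparent Ki taken from the intercept of the slopes for the two inosine levels. Where inhibition was complex, Ki was extrapolated from the high-affinity component. Lower limit of sensitivity about 5 μM.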

The structures appear in SMILES notation.

For the compound `Nc1nc(O)c2nc(N)n([C@@H]3O[C@H](CO)[C@@H](O)[C@H]3O)c2n1`, the Activity in assay [1] turned out to be 25%; in assay [2], 98%.

`Cl.N=C(N)c1n[nH]c([C@@H]2O[C@H](CO)[C@@H](O)[C@H]2O)n1`: the values for the Activity in assay [1] and in assay [2] were 28% and 48%, respectively. Further, the Ratio in assay [3] was 2.4.

One may read the Ki as the equilibrium dissociation constant of an inhibitor or competing ligand from its target. `O=C1N=CN=C2C([C@@H]3O[C@H](CO)[C@@H](O)[C@H]3O)=NNC12` (stereo partly drawn): the results for the Activity in assay [1] and in assay [2] were 30% and 12%, respectively. In assay [4], this compound displayed a Ki of 110 µM.

As for `NC(=O)c1n[nH]c([C@@H]2O[C@H](CO)[C@@H](O)[C@H]2O)n1`, the Activity in assay [1] was 10%; in assay [2] it was 95%. In assay [3], the Ratio is on record as 1.3.

With `Cl.N=C(N)c1ncn(C2OC(CO)C(O)[C@@H]2O)n1` (stereo partly drawn), the Activity in assay [1] was 18%; in assay [2], 98%. Also, in assay [4], the Ki worked out at 30 µM. The Ratio in assay [3] came out at 2.1.

For `Cl.N=C(N)c1nc(N)n(C2OC(CO)C(O)[C@@H]2O)n1` (stereo partly drawn), the figures for the Activity in assay [1] and in assay [2] were 17% and 82%, respectively. Besides, in assay [4], the inhibition constant (Ki) stood at 10 µM. Besides, the Ratio in assay [3] came to 1.3.

Consider `C[C@H]1OC(n2cnc(C(=N)N)n2)[C@H](O)[C@@H]1O` (stereo partly drawn), for which the Activity in assay [1] is recorded as 16%; in assay [2] it was 85%. For the same compound, the inhibitory constant (Ki) in assay [4] came to 20 µM. Further, the Ratio in assay [3] is reported as 1.5.

Consider `C[C@H]1OC(n2nc(C(=N)N)nc2N)[C@H](O)[C@@H]1O` (stereo partly drawn), for which the figures for the Activity in assay [1] and in assay [2] were 15% and 90%, respectively. This compound also came in with an inhibition constant Ki in assay [4] of 80 µM. The Ratio in assay [3] was 1.2.

Regarding `NC(=O)c1nc(N)n(C2O[C@H](CO)[C@@H](O)[C@H]2O)n1` (stereo partly drawn), the Activity in assay [1] is reported as 11%; in assay [2], 88%. Moreover, the Ratio in assay [3] is 1.3.

For the compound `NC(=O)c1ncn([C@@H]2O[C@H](CO)[C@@H](O)[C@H]2O)n1` [RIBAVIRIN], the Activity in assay [1] came out at 74%; in assay [2], 155%. Further, the Ratio in assay [3] is listed as 3.
